# In the library only some 3.5% were active in any assay of this set; here they are far more common.
# MrgX1 agonist = agonists of human MrgX1 receptor | MrgX1-HEK293 cells, Fluo-4 calcium fluorescence, agonist mode; stronger effect = higher value | B-score at 10 µM | Q96LB2 | actives 0.44% (n = 310,000);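 active = calcium response B-score plate-corrected fluorescence ratio at least 3 library SD, with starting fluorescence B-score inside 5 SD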
# Target sequence (Q96LB2 whole entry, looked up): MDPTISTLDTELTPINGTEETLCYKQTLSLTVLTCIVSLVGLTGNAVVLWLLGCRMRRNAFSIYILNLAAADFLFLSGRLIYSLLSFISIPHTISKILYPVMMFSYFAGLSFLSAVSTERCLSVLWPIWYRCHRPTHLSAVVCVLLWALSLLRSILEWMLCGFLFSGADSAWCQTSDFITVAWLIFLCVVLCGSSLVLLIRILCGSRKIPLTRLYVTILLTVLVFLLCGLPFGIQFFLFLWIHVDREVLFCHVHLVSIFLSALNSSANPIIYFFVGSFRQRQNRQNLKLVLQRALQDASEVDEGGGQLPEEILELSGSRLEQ
#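 Test system: HEK293 cells stably expressing human MrgX1 receptor; amount: 15,000 cells per well; doses: compound delivered in addition one of three; times: overnight plating before 1 h dye loading; detection: Fluo-4 NW calcium-flux fluorescence, kinetic read; read-out basis: B-scored fluorescence response ratio; controls: positive and negative controls per plate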
# RGS4 block = human RGS4 inhibition | actives 0.45% (n = 310,000) | P49798 | HEK293 M3R/RGS4 inducible, Fluo-4 calcium flux; stronger effect = higher value; triggered by carbachol at its EC20 | B-score at 10 µM;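 active = B-score, a plate-corrected calcium signal, over three deviations above library mean, with baseline fluorescence within five deviations of library mean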;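 also: RGS4 expression induced by doxycycline in cells with stable M3 receptor; B-score is computed from the integrated fluorescence ratio over baseline after carbachol; higher B-score means a larger calcium signal and so more RGS4 inhibition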
# Target sequence (P49798 whole entry, looked up): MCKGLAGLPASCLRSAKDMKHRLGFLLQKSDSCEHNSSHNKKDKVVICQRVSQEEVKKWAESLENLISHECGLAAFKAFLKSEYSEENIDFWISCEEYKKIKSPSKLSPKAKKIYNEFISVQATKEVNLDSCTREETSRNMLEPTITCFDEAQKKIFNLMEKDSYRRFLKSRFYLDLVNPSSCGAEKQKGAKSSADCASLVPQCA
# MrgX1 PAM = human MrgX1 positive allosteric modulation, primary screen; MrgX1-HEK293, Fluo-4 calcium flux, FDSS; stronger effect = higher value; Q96LB2; actives 0.63% (n = 310,000); AID 588675; B-score at 10 µM;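 active = plate-corrected calcium response at least 3 library SD above typical, normal starting fluorescence, not activating the receptor alone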;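 also: compound read alongside a low EC10 to EC30 dose of BAM8-22 agonist; peak minus trough fluorescence over baseline measured at the second addition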
# RGS4 act = potentiators or activators of RGS4; HEK293 M3R/inducible RGS4, carbachol calcium flux Fluo4; stronger effect = lower value; B-score at 10 µM; actives 0.92% (n = 310,000); AID 463111;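 active = B-score of the integrated calcium signal more than 4 SD below the library mean, with starting fluorescence not abnormally high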;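 also: negative B-score means reduced calcium response which marks RGS4 activation or potentiation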
#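 Test system: HEK293 cells with stable M3R and inducible RGS4; also added: carbachol at ECmax as muscarinic agonist stimulus; schedule: dye loading 30 min 37 °C, buffer rest 30 min RT; technique: kinetic calcium fluorescence imaging with Fluo4-AM dye, 2 µM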
# MrgX1 antagonist = human MrgX1 receptor antagonism, primary screen | Q96LB2 | MRGX1-HEK293 calcium flux, Fluo-4, BAM8-22 antagonism; stronger effect = lower value | B-score at 10 µM | actives 1.3% (n = 310,000) | AID 588676;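 active = calcium-response B-score plate-corrected more than 3 library SD below zero, starting fluorescence within 5 deviations, no agonist response on first addition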;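 also: peak minus trough fluorescence over baseline after final BAM8-22 challenge near maximal dose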
# MrgX1 allo conf = human MrgX1 positive allosteric modulation, re-confirmation; actives 13% (n = 1,200); shares compounds with MrgX1 PAM; activation (ratio percentage), % at 10 µM; MrgX1-HEK293, Fluo-4 calcium fluorescence, FDSS; AID 602413;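 active = ratio at least 3 SD above the weak peptide control, stable starting fluorescence, no direct agonism earlier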;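 also: compound followed by low BAM8-22 agonist challenge near EC20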
# MrgX1 antag conf = reconfirmed antagonist of human MrgX1 receptor signaling | shares compounds with MrgX1 antagonist | MrgX1-HEK293, BAM8-22 calcium flux, Fluo-4; stronger effect = lower value | remaining BAM8-22 calcium response % of control (stronger effect = lower value), % at 10 µM | actives 19% (n = 2,300) | AID 602420;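 active = remaining agonist calcium response no higher than 100% minus 3 SD of agonist-only control wells, with starting fluorescence near control levels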;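 also: agonist BAM8-22 given at a near maximal EC90 to ECmax level; peak minus minimum fluorescence divided by baseline after agonist addition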
# HEK293 Ca flux = MrgX1 antagonist counter-screen hit in parental HEK293 cells; Fluo-4 calcium fluorescence, FDSS; actives 2% (n = 4,000); fluorescence ratio F(max-min)/F0 at 10 µM; shares compounds with MrgX1 antagonist;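 active = duplicate-averaged calcium fluorescence ratio at least three times the standard deviation of buffer wells, a nonspecific response in parental cells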
# HEK293 Ca counter = MrgX1 allosteric activator counter-screen hit in parental HEK293 cells | shares compounds with MrgX1 antagonist | parental HEK293 calcium flux, Fluo-4 fluorescence ratio; stronger effect = higher value | fluorescence ratio F(max-min)/F0 at 10 µM | actives 0.4% (n = 4,000) | AID 624114;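 active = calcium fluorescence ratio, averaged over duplicates, at least 3 SD of the buffer-well ratio, meaning a nonspecific response in receptor-free cells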;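 also: untransfected parental HEK293 lacking MrgX1 used as counterscreen for MrgX1 allosteric activators; fluorescence change taken during the second addition on a kinetic imager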
# HEK293 Ca cntr2 = counter-screen for MrgX1 activators: effect in parental HEK293 cells; shares compounds with MrgX1 antagonist; Fluo-4 calcium fluorescence (FDSS); stronger effect = higher value; fluorescence ratio F(max-min)/F0 at 10 µM; actives 8.7% (n = 4,000); AID 624115;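 active = calcium fluorescence ratio at least three times the spread of buffer wells, meaning a non-specific response in parental cells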
# Active calls of the source: *; i = inactive; x = no result given.
SMILES,MrgX1 agonist,RGS4 block,MrgX1 PAM,RGS4 act,MrgX1 antagonist,MrgX1 allo conf,HEK293 Ca flux,HEK293 Ca counter,HEK293 Ca cntr2,others
COc1ccccc1NS(=O)(=O)c1cccc(NC(=O)c2[nH]c(C)c(C(C)=O)c2C)c1,i,i,7.4*,i,i,i,i,i,i,
Cc1ccc(S(=O)(=O)/N=C2\CN(C)C(=O)N2C)cc1,i,i,i,i,i,x,x,x,x,
NS(=O)(=O)c1ccc(CCNC(=O)CCC2COc3ccccc3O2)cc1 (stereo unspecified),i,i,i,i,i,x,x,x,x,
Cn1c(Cc2nc(-c3cnccn3)no2)nnc1SCC(=O)Nc1ccccc1,i,i,i,i,i,x,x,x,x,
CCOC(=O)c1c(C)nc2c(c1-c1ccc(Cl)cc1)C(=O)CC(C)(C)C2,i,i,8.6*,i,-4.8*,i,i,i,i,MrgX1 antag conf=i
CN(Cc1ccccc1)C(NC(=O)c1ccccc1)C(Cl)(Cl)Cl (stereo unspecified),i,i,i,i,i,x,x,x,x,
Cc1ccc(N)c(C(O)(C(F)(F)F)C(F)(F)F)c1,i,i,i,i,i,x,x,x,x,
CC(=O)Nc1ccc(/C=C/C(=O)c2ccc3c(c2)OCCO3)cc1,i,i,i,i,i,x,x,x,x,
Cc1ccccc1-c1cc(C(=O)N2CCCC2)c2ccccc2n1,i,i,i,i,i,x,x,x,x,
CCSc1nc2c(c(=O)[nH]1)C(c1cccnc1)C(C(=O)OC)=C(C)N2 (stereo unspecified),i,i,8.5*,i,i,i,i,i,i,
CN1CCN(C(=O)/C(=C/c2cccc([N+](=O)[O-])c2)NC(=O)c2ccccc2)CC1,i,i,i,i,i,x,x,x,x,
CC(=O)N(c1ccccc1C)S(=O)(=O)c1ccc(Cl)cc1,i,i,8.7*,i,i,i,i,i,i,
CC(C)CCC(C(=O)O)C(C)CC(=O)NNC(=O)c1ccco1 (stereo unspecified),i,i,i,i,i,x,x,x,x,
Brc1ccc2c(c1)CNc1c(ncnc1N1CCOCC1)O2,i,i,11*,i,i,18%*,i,i,i,
COC(=O)c1c(NC(=O)CN2C(=O)NC3(CCC(C(C)(C)C)CC3)C2=O)sc2c1CCCCC2 (stereo unspecified),i,i,i,i,i,x,x,x,x,
CN1CCN(C2=C(NS(=O)(=O)c3cccs3)C(=O)c3ccccc3C2=O)CC1,i,i,i,i,i,x,x,x,x,
COc1ccc(N2CCN(CC(O)COCc3ccccc3)CC2)cc1 (stereo unspecified),i,i,7.7*,i,i,i,i,i,i,
Cn1nc(C(F)(F)F)c(-c2ccc(Br)cc2)c1NC(=O)c1ccco1,i,i,20*,i,i,i,i,i,i,
Cc1ccc(Sc2ncccc2C(=O)N(C)Cc2cccs2)c(C)c1,i,i,25*,i,i,i,i,i,i,
O=c1c2ccc([N+](=O)[O-])cc2ncn1CCOc1cccc(Br)c1,i,i,i,i,i,x,x,x,x,
C/C(=N\NC(=O)c1cc2ccccc2cc1O)c1cc2ccccc2o1,i,i,22*,i,i,i,i,i,i,
CCNC(=O)CN1c2cccc3cccc(c23)S1(=O)=O,i,i,22*,i,i,i,i,i,i,
COc1cccc(C(=O)Nc2nc(-c3ccncc3)cs2)c1,i,i,i,i,i,x,x,x,x,
CC(C)Cn1c(N)c(C(=O)COC(=O)c2cc(C(F)(F)F)nc3ccccc23)c(=O)n(C)c1=O,i,x,i,x,i,x,x,x,x,
O=C(NC12CC3CC(CC(C3)C1)C2)c1ccccc1O,i,i,9.8*,i,i,i,i,i,i,
SMILES,MrgX1 agonist,RGS4 block,MrgX1 PAM,RGS4 act,MrgX1 antagonist,MrgX1 allo conf,HEK293 Ca flux,HEK293 Ca counter,HEK293 Ca cntr2,others
Oc1ccc(NC(=S)Nc2ccc(O)cc2)cc1,i,i,10*,i,i,i,i,i,i,
COc1ccc2cc(/C=C/C(=O)c3ccco3)c(Cl)nc2c1,i,i,i,i,i,x,x,x,x,
CCOC(=O)c1c(-c2ccc(F)cc2)csc1NC(=O)C1CCCO1 (stereo unspecified),i,i,11*,i,i,i,i,i,i,
CC(=O)Nc1ccc(NC(=O)C(C)OC(=O)/C(C#N)=C/c2ccc(N(C)C)cc2)cc1 (stereo unspecified),i,i,i,i,i,x,x,x,x,
Oc1ccc(/C=N/n2cc(-c3ccccc3)[nH]c2=S)cc1,i,i,i,i,i,x,x,x,x,
Cc1cc(NC(=O)CCC(=O)N(CC(=O)NC2CCCC2)c2cccc(C)c2C)no1,i,i,i,i,i,x,x,x,x,
O=S(=O)(Nc1nc2ccccc2s1)c1ccc(Cl)s1,i,i,9.1*,i,-5.3*,i,i,i,i,MrgX1 antag conf=i
CCC1CCCCN1CCCNC(=O)C1CC(=O)N(CCc2ccccc2)C1 (stereo unspecified),i,i,i,i,i,x,x,x,x,
O=C(CCc1ccccc1)N1CCN(c2ccc(F)cc2)CC1,i,i,8.9*,i,i,i,i,i,i,
CC(C)Oc1ccc(CNC(=O)CCC(=O)N2CCSc3ccccc32)cc1,i,i,i,i,i,x,x,x,x,
CCCCn1c(N)c(N(CC(C)C)C(=O)CSCc2c(C)noc2C)c(=O)[nH]c1=O,i,i,i,i,i,x,x,x,x,
O=C(CCN1C(=O)S/C(=C\c2ccccc2)C1=O)N1CCOCC1,i,i,i,i,i,x,x,x,x,
O=C(Nc1nnc(-c2ccco2)o1)c1cccc(Cl)c1,i,i,7.5*,i,i,i,i,i,i,
CNC(=S)N(CCO)Cc1cc2cc3c(cc2[nH]c1=O)OCCO3,i,i,i,i,i,x,x,x,x,
